Measured values from ChEMBL document CHEMBL4689842, “EUbOPEN Chemogenomics Library wave 1” (2021).
Several values for one entry are separate records, joined by “and”; a condition that tells them apart may be missing. Equal entries are not always repeated.

System: HEK-293T
Experiment: Multiplex assay against HEK293T;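 for Population Tubulin-Different-Phenotype (%): share of the cells with healthy nuclei that show this phenotype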
Format: toxicity, cell-based
Details: human
Outline: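 Values for tubulin, mitochondrial-mass and membrane-permeability phenotypes are per cents of cells with healthy nuclei. These cells were identified by CellPathfinder machine-learning gating of live cells that had been stained at seeding with Hoechst33342, BioTracker Green Microtubule Cytoskeleton Dye, MitoTracker Red and Annexin V Alexa Fluor 680 and imaged on a CQ1 microscope at 37°C and 5% CO2 after compound addition. The gating first set Hoechst high-intensity objects apart from normal cells, then split normal cells into healthy, pyknosed or fragmented nuclei, and pyknosed cells into mitotic or apoptotic.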

[1] = 12 h, 1 µM, compound concentration 1 uM, replicate 1
[2] = 12 h, 1 µM, compound concentration 1 uM, replicate 2
[3] = 12 h, 10 µM, compound concentration 10 uM, replicate 1
[4] = 12 h, 10 µM, compound concentration 10 uM, replicate 2
[5] = 24 h, 1 µM, compound concentration 1 uM, replicate 1
[6] = 24 h, 1 µM, compound concentration 1 uM, replicate 2
[7] = 24 h, 10 µM, compound concentration 10 uM, replicate 1
[8] = 24 h, 10 µM, compound concentration 10 uM, replicate 2

Compound: CC(=O)O[C@H]1C(=O)[C@@]2(C)[C@H]([C@H](OC(=O)c3ccccc3)[C@]3(O)C[C@H](OC(=O)[C@H](O)[C@@H](NC(=O)c4ccccc4)c4ccccc4)C(C)=C1C3(C)C)[C@]1(OC(C)=O)CO[C@@H]1C[C@@H]2O [PACLITAXEL]
- Population Apoptotic (%) [1]: 21% and 24%
- Population Fragmented Nuclei (%) [1]: 12% and 13%
- Population Healthy Nuclei (%) [1]: 71% and 68%
- Population Hoechst High Intensity Objects (%) [1]: 10% and 14%
- Population Membrane Permeable-Phenotype (%) [1]: 4%
- Population Mitochondria Different-Phenotype (%) [1]: 3% and 4%
- Population Mitotic Cells (%) [1]: 78% and 75%
- Population Normal (%) [1]: 89% and 85%
- Population Pyknosed Nuclei (%) [1]: 15% and 18%
- Population Tubulin-Different-Phenotype (%) [1]: 2%
- Population Apoptotic (%) [2]: 7% and 10%
- Population Fragmented Nuclei (%) [2]: 10% and 8%
- Population Healthy Nuclei (%) [2]: 85% and 87%
- Population Hoechst High Intensity Objects (%) [2]: 1%
- Population Membrane Permeable-Phenotype (%) [2]: 1% and 0%
- Population Mitochondria Different-Phenotype (%) [2]: 5%
- Population Mitotic Cells (%) [2]: 92% and 89%
- Population Normal (%) [2]: 98%
- Population Pyknosed Nuclei (%) [2]: 3% and 4%
- Population Apoptotic (%) [3]: 23% [middle of 4 runs]
- Population Fragmented Nuclei (%) [3]: 15% and 13% and 11% and 10%
- Population Healthy Nuclei (%) [3]: 69% and 72% and 76% and 75%
- Population Hoechst High Intensity Objects (%) [3]: 11% and 7% and 8%
- Population Membrane Permeable-Phenotype (%) [3]: 8% and 5% and 4%
- Population Mitochondria Different-Phenotype (%) [3]: 5% and 4% and 3%
- Population Mitotic Cells (%) [3]: 80% and 77% and 72% and 76%
- Population Normal (%) [3]: 88% and 92% and 91%
- Population Pyknosed Nuclei (%) [3]: 14% [middle of 4 runs]
- Population Tubulin-Different-Phenotype (%) [3]: 2% and 3%
- Population Apoptotic (%) [4]: 12% and 6% and 9%
- Population Fragmented Nuclei (%) [4]: 8% and 14%
- Population Healthy Nuclei (%) [4]: 86% and 81% and 85%
- Population Hoechst High Intensity Objects (%) [4]: 1% and 3% and 2%
- Population Membrane Permeable-Phenotype (%) [4]: 1% and 0%
- Population Mitochondria Different-Phenotype (%) [4]: 7%
- Population Mitotic Cells (%) [4]: 87% and 93% and 90%
- Population Normal (%) [4]: 98% and 96% and 97%
- Population Pyknosed Nuclei (%) [4]: 4% and 3%
- Population Tubulin-Different-Phenotype (%) [4]: 4% and 1%
- Population Apoptotic (%) [5]: 10% and 29%
- Population Fragmented Nuclei (%) [5]: 12% and 13%
- Population Healthy Nuclei (%) [5]: 79%
- Population Hoechst High Intensity Objects (%) [5]: 7% and 8%
- Population Membrane Permeable-Phenotype (%) [5]: 8% and 7%
- Population Mitochondria Different-Phenotype (%) [5]: 2% and 4%
- Population Mitotic Cells (%) [5]: 89% and 70%
- Population Normal (%) [5]: 92% and 91%
- Population Pyknosed Nuclei (%) [5]: 8% and 7%
- Population Tubulin-Different-Phenotype (%) [5]: 2% and 4%
- Population Apoptotic (%) [6]: 7%
- Population Fragmented Nuclei (%) [6]: 24% and 32%
- Population Healthy Nuclei (%) [6]: 73% and 65%
- Population Hoechst High Intensity Objects (%) [6]: 3% and 4%
- Population Membrane Permeable-Phenotype (%) [6]: 5% and 3%
- Population Mitochondria Different-Phenotype (%) [6]: 1% and 0%
- Population Mitotic Cells (%) [6]: 92%
- Population Normal (%) [6]: 96% and 95%
- Population Pyknosed Nuclei (%) [6]: 1%
- Population Apoptotic (%) [7]: 22% [middle of 4 runs]
- Population Fragmented Nuclei (%) [7]: 15% [middle of 4 runs]
- Population Healthy Nuclei (%) [7]: 80% and 78% and 81% and 79%
- Population Hoechst High Intensity Objects (%) [7]: 5% and 3% and 6%
- Population Membrane Permeable-Phenotype (%) [7]: 10% and 7%
- Population Mitochondria Different-Phenotype (%) [7]: 2% and 3%
- Population Mitotic Cells (%) [7]: 77% and 76% and 82% and 79%
- Population Normal (%) [7]: 94% and 96% and 93%
- Population Pyknosed Nuclei (%) [7]: 4% and 5% and 6% and 7%
- Population Tubulin-Different-Phenotype (%) [7]: 4% and 5%
- Population Fragmented Nuclei (%) [8]: 30% [middle of 4 runs]
- Population Healthy Nuclei (%) [8]: 73% and 69% and 60% and 67%
- Population Hoechst High Intensity Objects (%) [8]: 4%
- Population Membrane Permeable-Phenotype (%) [8]: 3% and 2%
- Population Mitochondria Different-Phenotype (%) [8]: 1% and 0%
- Population Mitotic Cells (%) [8]: 87% and 96% and 93% and 98%
- Population Normal (%) [8]: 95%
- Population Pyknosed Nuclei (%) [8]: 1% and 2%
- Population Tubulin-Different-Phenotype (%) [8]: 2%
